According to ChEMBL document CHEMBL1149311, “Synthesis and antitumor activity of methyltriazene prodrugs simultaneously releasing DNA-methylating agents and the antiresistance drug O(6)-benzylguanine” (J Med Chem, 2004):

How the values were obtained:
HL-60 = test: Antitumor activity against human HL60 cells; assay type: functional
In short: (§1)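 Tested in the NCI in vitro disease-oriented human tumor cell screen. The endpoints are IC50 (molar concentration giving 50% growth inhibition), TGI (total growth inhibition) and LC50 (50% net cell death). The maximal concentration tested was 100 μM. Subpanel values are means of several individual cell lines.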

RPMI-8226 = test: Antitumor activity against human RPMI8226 cells; assay type: functional; in short: as §1
A549 = test: Antitumor activity against human A549 cells; assay type: functional; in short: as §1
EKVX = test: Antitumor activity against human EKVX cells; assay type: functional; in short: as §1
HOP-62 = test: Antitumor activity against human HOP62 cells; assay type: functional; in short: as §1
NCI-H322M = test: Antitumor activity against human NCI-H322M cells; assay type: functional; in short: as §1
NCI-H460 = test: Antitumor activity against human NCI-H460 cells; assay type: functional; in short: as §1
COLO 205 = test: Antitumor activity against human COLO 205 cells; assay type: functional; in short: as §1
HCT-15 = test: Antitumor activity against human HCT15 cells; assay type: functional; in short: as §1
KM12 = test: Antitumor activity against human KM12 cells; assay type: functional; in short: as §1
SW-620 = test: Antitumor activity against human SW620 cells; assay type: functional
In short: (§2)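 NCI in vitro disease-oriented tumour cell line screen. Read-outs are IC50 (molar concentration giving 50% growth inhibition), TGI (molar concentration giving total inhibition of net growth) and LC50 (molar concentration giving 50% net cell death). The maximal concentration tested was 100 μM.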

SF-295 = test: Antitumor activity against human SF295 cells; assay type: functional; in short: as §1
SNB-19 = test: Antitumor activity against human SNB19 cells; assay type: functional; in short: as §1
SNB-75 = test: Antitumor activity against human SNB75 cells; assay type: functional; in short: as §2
[1] = Antitumor activity against human LOX IMV1 cells; assay type: functional, cell-based; in short: as §1
SK-MEL-2 = test: Antitumor activity against human SK-MEL-2 cells; assay type: functional; in short: as §1
SK-MEL-5 = test: Antitumor activity against human SK-MEL-5 cells; assay type: functional; in short: as §1
UACC-257 = test: Antitumor activity against human UACC257 cells; assay type: functional; in short: as §2
UACC-62 = test: Antitumor activity against human UACC62 cells; assay type: functional; in short: as §2
IGROV-1 = test: Antitumor activity against human IGROV1 cells; assay type: functional; in short: as §1
OVCAR-4 = test: Antitumor activity against human OVCAR4 cells; assay type: functional; in short: as §1
OVCAR-8 = test: Antitumor activity against human OVCAR8 cells; assay type: functional; in short: as §1
786-0 = test: Antitumor activity against human 786-0 cells; assay type: functional; in short: as §1
CAKI-1 = test: Antitumor activity against human CAKI1 cells; assay type: functional; in short: as §1
TK-10 = test: Antitumor activity against human TK10 cells; assay type: functional; in short: as §2
UO-31 = test: Antitumor activity against human UO31 cells; assay type: functional; in short: as §2
PC-3 = test: Antitumor activity against human PC3 cells; assay type: functional; in short: as §1
DU-145 = test: Antitumor activity against human DU145 cells; assay type: functional; in short: as §1
MCF7 = test: Antitumor activity against human MCF7 cells; assay type: functional; in short: as §1
MDA-MB-231 = test: Antitumor activity against human MDA-MB-231 cells; assay type: functional; in short: as §1
MDA-MB-435 = test: Antitumor activity against human MDA-MB-435 cells; assay type: functional; in short: as §1
BT-549 = test: Antitumor activity against human BT549 cells; assay type: functional; in short: as §1
T47D = test: Antitumor activity against human T47D cells; assay type: functional; in short: as §2
[2] = Half life of hydrolysis in deuterated phosphate buffer at pD 7.8; conditions: deuterated phosphate buffer, pH 7.8
[3] = system: Non-small cell lung cancer cell line; test: Antitumor activity against human NCI non-small cell lung cancer cell line panel; assay type: functional, cell-based; in short: as §1
NCI [4] = test: Antitumor activity against NCI human melanoma cell line panel; assay type: functional, cell-based; in short: as §1
carcinoma cell line = test: Antitumor activity against human NCI ovarian carcinoma cell line panel; assay type: functional, cell-based; in short: as §1
NCI [5] = test: Antitumor activity against human NCI renal cancer cell line panel; assay type: functional, cell-based; in short: as §1
NCI [6] = test: Antitumor activity against human NCI prostate cancer cell line panel; assay type: functional, cell-based; in short: as §1
NCI [7] = test: Antitumor activity against human NCI breast cancer cell line panel; assay type: functional, cell-based; in short: as §1
HOP-92 = test: Antitumor activity against human HOP92 cells; assay type: functional; in short: as §1
[8] = read-out: Log LC50 (the source's name) (converted)

CN(/N=N/c1nc(OCc2ccccc2)c2nc[nH]c2n1)C(=O)N(C)/N=N/c1nc(OCc2ccccc2)c2nc[nH]c2n1
GI50 (HL-60): 63.1 µM | CC50 (HL-60; [8]): > 100 µM | TGI (HL-60; read-out: Log TGI (converted)): > 100 µM | GI50 (RPMI-8226): 38 µM | CC50 (RPMI-8226; [8]): > 100 µM | TGI (RPMI-8226; read-out: Log TGI (converted)): > 100 µM | CC50 (A549; [8]): > 100 µM | TGI (A549; read-out: Log TGI (converted)): > 100 µM | GI50 (EKVX): 38 µM | CC50 (EKVX; [8]): > 100 µM | TGI (EKVX; read-out: Log TGI (converted)): > 100 µM | GI50 (HOP-62): 95.5 µM | LC50 (HOP-62): > 100 µM | TGI (HOP-62; read-out: Log TGI (converted)): > 100 µM | GI50 (NCI-H322M): 41.7 µM | CC50 (NCI-H322M; [8]): > 100 µM | TGI (NCI-H322M; read-out: Log TGI (converted)): > 100 µM | GI50 (NCI-H460): 26.3 µM | CC50 (NCI-H460; [8]): > 100 µM | TGI (NCI-H460; read-out: Log TGI (converted)): > 100 µM | GI50 (COLO 205): 37.2 µM | CC50 (COLO 205; [8]): > 100 µM | TGI (COLO 205; read-out: Log TGI (converted)): > 100 µM | GI50 (HCT-15): 35.5 µM | CC50 (HCT-15; [8]): > 100 µM | TGI (HCT-15; read-out: Log TGI (converted)): > 100 µM | GI50 (KM12): 85.1 µM | CC50 (KM12; [8]): > 100 µM | TGI (KM12; read-out: Log TGI (converted)): > 100 µM | GI50 (SW-620): 72.4 µM | CC50 (SW-620; [8]): > 100 µM | TGI (SW-620; read-out: Log TGI (converted)): > 100 µM | GI50 (SF-295): 32.4 µM | CC50 (SF-295; [8]): > 100 µM | TGI (SF-295; read-out: Log TGI (converted)): > 100 µM | GI50 (SNB-19): > 100 µM | LC50 (SNB-19): > 100 µM | TGI (SNB-19; read-out: Log TGI (converted)): > 100 µM | GI50 (SNB-75): > 100 µM | CC50 (SNB-75; [8]): > 100 µM | TGI (SNB-75; read-out: Log TGI (converted)): > 100 µM | GI50 [1]: 37.2 µM | CC50 [1, 8]: > 100 µM | TGI ([1]; read-out: Log TGI (converted)): > 100 µM | GI50 (SK-MEL-2): 64.6 µM | CC50 (SK-MEL-2; [8]): > 100 µM | TGI (SK-MEL-2; read-out: Log TGI (converted)): > 100 µM | GI50 (SK-MEL-5): 20.9 µM | CC50 (SK-MEL-5; [8]): > 100 µM | TGI (SK-MEL-5; read-out: Log TGI (converted)): 61.7 µM | GI50 (UACC-257): 55 µM | CC50 (UACC-257; [8]): > 100 µM | TGI (UACC-257; read-out: Log TGI (converted)): > 100 µM | GI50 (UACC-62): 30.9 µM | CC50 (UACC-62; [8]): > 100 µM | TGI (UACC-62; read-out: Log TGI (converted)): > 100 µM | GI50 (IGROV-1): 34.7 µM | CC50 (IGROV-1; [8]): > 100 µM | TGI (IGROV-1; read-out: Log TGI (converted)): > 100 µM | GI50 (OVCAR-4): > 100 µM | CC50 (OVCAR-4; [8]): > 100 µM | TGI (OVCAR-4; read-out: Log TGI (converted)): > 100 µM | GI50 (OVCAR-8): 51.3 µM | LC50 (concentration giving 50% net cell death) (OVCAR-8): > 100 µM | TGI (OVCAR-8; read-out: Log TGI (converted)): > 100 µM | GI50 (786-0): 60.3 µM | LC50 (concentration giving 50% net cell death) (786-0): > 100 µM | TGI (786-0; read-out: Log TGI (converted)): > 100 µM | GI50 (CAKI-1): 17 µM | CC50 (CAKI-1; [8]): > 100 µM | TGI (CAKI-1; read-out: Log TGI (converted)): 63.1 µM | GI50 (TK-10): 26.9 µM | CC50 (TK-10; [8]): > 100 µM | TGI (TK-10; read-out: Log TGI (converted)): > 100 µM | GI50 (UO-31): 36.3 µM | CC50 (UO-31; [8]): > 100 µM | TGI (UO-31; read-out: Log TGI (converted)): > 100 µM | GI50 (PC-3): 40.7 µM | CC50 (PC-3; [8]): > 100 µM | TGI (PC-3; read-out: Log TGI (converted)): > 100 µM | GI50 (DU-145): 38.9 µM | CC50 (DU-145; [8]): > 100 µM | TGI (DU-145; read-out: Log TGI (converted)): > 100 µM | GI50 (MCF7): 42.7 µM | CC50 (MCF7; [8]): > 100 µM | TGI (MCF7; read-out: Log TGI (converted)): > 100 µM | GI50 (MDA-MB-231): 40.7 µM | CC50 (MDA-MB-231; [8]): > 100 µM | TGI (MDA-MB-231; read-out: Log TGI (converted)): > 100 µM | GI50 (MDA-MB-435): 49 µM | CC50 (MDA-MB-435; [8]): > 100 µM | TGI (MDA-MB-435; read-out: Log TGI (converted)): > 100 µM | GI50 (BT-549): 36.3 µM | CC50 (BT-549; [8]): > 100 µM | TGI (BT-549; read-out: Log TGI (converted)): > 100 µM | GI50 (T47D): 39.8 µM | CC50 (T47D; [8]): > 100 µM | TGI (T47D; read-out: Log TGI (converted)): > 100 µM | half-life [2]: 7.17 h | IC50 [3]: 42 µM | TGI [3]: > 100 µM | IC50 (NCI [4]): 47 µM | TGI (NCI [4]): 93 µM | IC50 (carcinoma cell line): 50 µM | TGI (carcinoma cell line): > 100 µM | IC50 (NCI [5]): 36 µM | TGI (NCI [5]): 87 µM | IC50 (NCI [6]): 40 µM | TGI (NCI [6]): > 100 µM | IC50 (NCI [7]): 39 µM | TGI (NCI [7]): > 100 µM | GI50 (HOP-92): 30.2 µM | CC50 (HOP-92; [8]): > 100 µM | TGI (HOP-92; read-out: Log TGI (converted)): > 100 µM
